# Screens (PubChem BioAssay)
# STAT3 act – IL-6 driven STAT3 reporter potentiators, primary screen, U3A cells, luciferase, luminescence, MLSCN library; IL-6 STAT3-luciferase reporter; 100% = signal with IL-6 EC80 alone; AID 871, 2007; 0.91% of 190,000 active; activation (% of control), % at 5.6 µM;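 active = activation above the screen-wide mean of compound activation plus 3 SD, cut at about 130% in these data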;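 also: 0% = background luminescence of wells with medium and substrate only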
#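 Detection: reporter luminescence signal / Assay system: STAT1-lacking human U3A cells, STAT3 luciferase reporter / Incubation: compound pre-incubation 1 h before IL-6, then 6 h stimulation at 37 °C / Control set: IL-6-only high control / Read-out: % activation relative to IL-6 control / Probe or stimulus: Interleukin-6, 33 ng/mL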
# STAT1 act – STAT1 signaling activators, primary screen, cell-based, HTS, luciferase reporter | NIH 3T3 STAT1-luciferase reporter, IFN-gamma, luminescence; 100% = IFN-gamma alone, no compound | activation (% of control), % at 5.5 µM | 2.6% of 200,000 active;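 active = activation above the screen-wide mean activation plus 3 SD, cut at about 130% in these data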;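 also: raw ratio to IFN-gamma control signal so 100% means no change and 0% no light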
# NF-kB neuron act – activators of NF-kB expression in neurons, primary screen, cell-based, HTS. human neuronal cells, NF-kB reporter expression; active compounds read high. fold change at 12.5 µM. 1.6% of 190,000 active. AID 1239, 2008; in the data active = fold change above about 3.3
# STAT3 inh – IL-6 driven STAT3 reporter inhibitors, primary screen, U3A cells, luciferase, luminescence, MLSCN library | IL-6 STAT3-luciferase reporter; host cell line lacks STAT1 | inhibition, % at 5.5 µM | 0.89% of 190,000 active | AID 862, 2007;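 active = inhibition above the mean inhibition across all screened compounds plus 3 SD, cut at about 44% in these data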;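 also: 0% = DMSO only wells and 100% = 100 µM nifuroxazide control wells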
# APP 5'UTR act – activators of APP 5'UTR luciferase reporter, primary screen, SH-SY5Y cells. AID 1276, 2008. SH-SY5Y APP 5'UTR luciferase reporter, luminescence; zero percent = DMSO vehicle wells. activation, % at 2 µM. 1% of 190,000 active;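 active = activation above a set limit, based on mean plus 3 SD of controls, cut at about 140% in these data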
# STAT1 inh – STAT1 signaling inhibitors, primary screen, cell-based, HTS, luciferase reporter | inhibition, % at 5.5 µM | NIH 3T3 STAT1-luciferase reporter, IFN-gamma, luminescence | 0.35% of 200,000 active | AID 920, 2007;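 active = inhibition above a set limit, the mean inhibition across all tested compounds plus 3 SD, cut at about 34% in these data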;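 also: 0% = IFN-gamma with DMSO and 100% = IFN-gamma with 300 µM nifuroxazide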
# The depositor's hits bear a star; · = no result shown. An excerpt weighted towards active compounds, which were near 4.9% of everything screened.
SMILES,STAT3 act,STAT1 act,NF-kB neuron act,STAT3 inh,APP 5'UTR act,STAT1 inh
S=C(NCCN1CCOCC1)Nc1ccccc1Cl,98,91,1.4,5,-5,10
COc1cc(C(=O)N=c2sc3ccccc3n2C)cc(OC)c1OC,88,109,1,20,19,-11
CCCCN(CCCC)S(=O)(=O)c1ccc(NC(=O)Cc2cccs2)cc1,97,88,0.99,4,-21,14
COc1ccc2nc(SCC(=O)c3ccco3)[nH]c2c1,98,130*,2.9,7,93,-33
CCOc1ccc(OCc2ccc(C(=O)N3CCOCC3)cc2)cc1,99,101,1.2,4,20,-11
COc1cc2ccccc2cc1C(=O)OCC(=O)N1CCOCC1,92,101,1.1,14,24,-3
Cc1ccc(C)[n+](CC(=O)c2ccc(-c3ccccc3)cc2)c1,96,78,0.74,6,1,23
COc1ccccc1N1CCN(C(=O)c2ccc(Cn3c(=S)[nH]c4cc5c(cc4c3=O)OCO5)cc2)CC1,103,106,1.1,-2,-8,-6
Cn1c(NC(=O)Cc2cccc3ccccc23)cc(=O)n(C)c1=O,96,104,0.9,9,-12,-4
CCOC(=O)c1sc(NC(=O)c2cccs2)cc1C,70,138*,4*,42,168*,-42
Cc1ccc(N=CC2=C(O)CC(c3ccc(Cl)cc3)CC2=O)cc1 (stereo unspecified),94,104,1.1,11,-5,-5
CN1CCN(c2ccc(NC(=O)c3sc4ccccc4c3Cl)cc2)CC1,77,115,2.7,33,182*,-16
O=C(CSc1nnc2c(n1)[nH]c1ccc(S(=O)(=O)N3CCOCC3)cc12)Nc1ccc(F)c(F)c1,106,110,1.3,-7,12,-10
CC1(C)Cc2c(sc3nc(-c4cccs4)n(N)c(=O)c23)CO1,96,138*,1.2,11,52,-39
O=C(Nc1ccc([N+](=O)[O-])cc1)C(Cc1ccccc1)N1C(=O)c2cccc3cccc(c23)C1=O (stereo unspecified),135*,100,0.97,-44,8,0
CCOC(=O)c1cnc2c(N=Nc3ccccc3)c(N)nn2c1N,84,138*,1.6,25,20,-42
c1ccc(CCSc2nccn2-c2ccccc2)cc1,109,142*,4.6*,-5,126,-47
Cc1ccc(C(=O)c2ccccc2C(=O)OCC(=O)Nc2ccc(SC(F)F)cc2)cc1,110,101,0.91,-12,-23,-1
CCC(=O)Oc1ccc2oc(=O)cc(C)c2c1,110,100,1.3,-8,-5,0
COC(=O)CN1C(=O)S/C(=C/c2cc(C)n(C)c2C)C1=O,93,130*,2.1,10,22,-33
CCCCOc1ccc(C(C)NC(=O)C2CCCN(S(=O)(=O)CCC)C2)cc1 (stereo unspecified),94,90,1.1,10,1,11
CCCCNC(=O)c1cnc2n(c1=O)CCS2,94,101,1.4,12,16,-1
Cc1nn(-c2ccccc2)c(Cl)c1/C=N/NC(=O)c1ccco1,95,141*,2.2,16,85,-45
COc1ccc(C2=C(N)c3ccccc3C2=O)cc1,90,133*,2,14,61,-35
c1ccc(Sc2ncnc3c2oc2ccccc23)nc1,103,132*,2.3,-1,68,-35
SMILES,STAT3 act,STAT1 act,NF-kB neuron act,STAT3 inh,APP 5'UTR act,STAT1 inh
CCC(C)(C)C1CCC(=NNc2nc3ccccc3[nH]2)CC1 (stereo unspecified),113,123,0.58,-14,43,-25
O=C(Cc1ccccc1)Nc1ccc(N2CCCCC2)cc1,99,130*,4.9*,3,185*,-34
COc1ccc(NC(=O)c2noc3c2CCC3)cc1,97,139*,4*,10,143*,-42
O=C(CN1CCCC1)Nc1ccccc1Sc1ccc(Cl)cc1,107,104,0.86,-4,3,-5
O=C(OCc1ccc(F)cc1)c1ccc2ccccc2n1,93,115,1.6,16,8,-17
CCOC(=O)c1sc(NC(=O)c2ccccc2OC)nc1C,74,146*,8*,39,153*,-51
O=[N+]([O-])c1ccc(N/N=C/c2ccc[nH]2)cc1,82,90,26*,21,-65,12
Oc1ccc(/C=N/Nc2ncc(Br)cn2)c(O)c1,93,112,5*,13,19,-13
C=CCN1C(=O)C(CC(=O)O)SC1=Nc1ccc(C)cc1 (stereo unspecified),98,97,1.1,7,9,2
Cc1ccccc1OCc1nnc2c3cnn(C)c3ncn12,99,139*,2,7,12,-43
CCOc1ccc(-n2nnnc2SCC(=O)NNC(=O)c2ccco2)cc1,89,95,1.1,17,-2,3
Cc1ncc(CN2CCN(C(C)C)C(CCO)C2)s1 (stereo unspecified),101,100,1.1,-1,-5,1
S=C(Nc1ccc2nsnc2c1)N1CCCCC1,97,132*,2.6,2,65,-36
Cc1ccc2nc3c(c(C(=O)OCC(=O)NC4CCS(=O)(=O)C4)c2c1)CCCC3 (stereo unspecified),99,104,0.83,4,10,-5
Cc1ccsc1CNC1C2CC3CC(C2)CC1C3 (stereo unspecified),103,94,1.2,4,9,4
COC(=O)N(C)c1nc2ccccc2s1,87,112,1.3,18,17,-13
COCCn1c(C)cc(C2=NNC(=NC3CC3)SC2)c1C,10,10,0.17,103*,-88,97*
COc1ccc(OC)c(Cc2nnc(CCC(=O)NC3C4CC5CC(C4)CC3C5)o2)c1 (stereo unspecified),103,108,1.2,-2,30,-11
CCOC(=O)CSc1ccc(S(=O)(=O)N(C)C2CCCCC2)cc1[N+](=O)[O-],102,100,1.1,4,10,0
CC(CC(=O)NCC1CCCO1)c1ccccc1 (stereo unspecified),101,102,1.1,4,5,-2
Cc1cc(CNC(=O)Cn2nc(C)c([N+](=O)[O-])c2C)c2ccccc2n1,101,101,0.96,0,-23,-3
O=C(Nc1cnn(Cc2ccc(F)cc2)c1)c1noc2c1CCCC2,95,129*,1.6,13,59,-34
CCOc1cc(C(=S)N2CCOCC2)ccc1OS(=O)(=O)c1ccccc1,97,92,0.91,6,-8,9
